For series [1], the target named is Acetylcholine receptor; alpha1/beta1/delta/gamma (Homo sapiens, UniProt P02708+P07510+P11230+Q07001). Kind of series: Antagonist activity at alpha-1-beta-1-gamma-delta nicotinic receptor in human TE671 cells assessed as inhibition varbamylcholine-induced radiolabeled Rb+ influx at by liquid scintillation counting. The series is classed as functional, cell-based, TE-671. A digest of the protocol: (§1)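 ⁸⁶Rb⁺-loaded human cells were given a 5-min efflux with carbamylcholine at EC₈₀–EC₉₀ plus graded test ligand. Non-specific efflux, taken with 100 μM mecamylamine or buffer, was subtracted. IC₅₀ came from a Hill fit of three independent experiments, with SEM given as a multiplication factor.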

Series [2] has as its system Mus musculus. Kind of series: Smoke cessation activity in sc dosed ICR mouse assessed as inhibition of nicotine-induced hypothermia administered 15 mins before nicotine challenge measured after 30 mins of nicotine infusion. The series is classed as functional, organism-based. Put shortly:
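Male ICR mice (20–25 g) were pretreated with test drug or saline 15 min before nicotine at 2.5 mg/kg sc. Rectal temperature was taken before and 30 min after nicotine, and the change was calculated. Room temperature was 21–24 °C. AD₅₀ came from at least four doses, with at least 8 mice per dose.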

For series [3], the system named is Mus musculus. Kind of series: Toxicity in sc dosed ICR mouse assessed occurrence of convulsion. As to conditions: in vivo. The series is classed as organism-based.
Series [4] relates to Mus musculus. Briefly: Smoke cessation activity in sc dosed ICR mouse assessed as inhibition of nicotine-induced antinociception administered 15 mins before nicotine challenge measured after 5 mins of nicotine infusion by hotplate assay. The series is classed as functional, organism-based. A digest of the protocol: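 Male ICR mice (20–25 g) were pretreated with saline or test drug 15 min before nicotine at 2.5 mg/kg sc. They were tested 5 min later on a 55 °C hot plate (40 s cutoff), and the result was expressed as %MPE. AD₅₀ came from at least four doses, with at least 8 mice per dose.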

In series [5] the test system is Mus musculus. Kind of series: Toxicity in sc dosed ICR mouse assessed occurrence of sedation. The series is classed as organism-based. As to conditions: in vivo.
In series [6] the test system is Mus musculus. Briefly: Smoke cessation activity in sc dosed ICR mouse assessed as inhibition of nicotine-induced increase in locomotor activity administered 15 mins before nicotine challenge measured after 5 mins of nicotine infusion. The series is classed as functional, organism-based.
Series [7] deals with Mus musculus. Briefly: Smoke cessation activity in sc dosed ICR mouse assessed as inhibition of nicotine-induced antinociception administered 15 mins before nicotine challenge measured after 5 mins of nicotine infusion by tail-flick assay. The series is classed as functional, organism-based. A digest of the protocol:
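Radiant-heat tail-flick latency was read 5 min later (10 s cutoff; baseline 2–4 s) and expressed as %MPE. AD₅₀ came from at least four doses, with at least 8 mice per dose.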
A general note: Hot-plate and tail-flick tests time the reaction to a heat stimulus.

The target of series [8] is T1, Neuronal acetylcholine receptor; alpha4/beta4 (Homo sapiens, UniProt P30926+P43681). Kind of series: Antagonist activity at alpha4beta4 nicotinic receptor in human SH-EP1 cells assessed as inhibition varbamylcholine-induced radiolabeled Rb+ influx at by liquid scintillation counting. The series is classed as functional, cell-based. A digest of the protocol: as §1

Series [9] relates to SH-EP1. Briefly: Selectivity ratio of IC50 for alpha4beta2 nicotinic receptor in human SH-EP1 cells to IC50 for IC50 for human NET. The series is classed as cell-based.
The target of series [10] is Neuronal acetylcholine receptor; alpha4/beta2 (Homo sapiens, UniProt P17787+P43681). Briefly: Agonist activity at alpha4beta2 nicotinic receptor in human SH-EP1 cells assessed as induction of radiolabeled Rb+ influx at 0.005 to 100 uM by liquid scintillation counting. The series is classed as functional, cell-based. Put shortly:
(§2)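 Cells were labelled with ⁸⁶Rb⁺ for at least 4 h, then exposed for 5 min in efflux buffer (pH 7.4) to test ligand alone at ~5 nM to 100 μM. The lines were TE671/RD (muscle α1β1γδ), SH-SY5Y (α3β4*) and transfected SH-EP1-hα4β2 or -hα4β4. Efflux was Cerenkov-counted. Non-specific efflux was subtracted, and results were normalized to specific efflux from carbamylcholine (1 mM; 3 mM for SH-SY5Y).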

In series [11] the target is T1, Neuronal acetylcholine receptor; alpha4/beta4. Kind of series: Agonist activity at alpha4beta4 nicotinic receptor in human SH-EP1 cells assessed as induction of radiolabeled Rb+ influx at 0.005 to 100 uM by liquid scintillation counting. The series is classed as functional, cell-based. A digest of the protocol:
as §2

Series [12] deals with SH-SY5Y. Kind of series: Selectivity ratio of IC50 for alpha3beta4 nicotinic receptor in human SH-SY5Y cells to IC50 for IC50 for human NET. The series is classed as cell-based.
Series [13] has as its target Sodium-dependent noradrenaline transporter (Homo sapiens, UniProt P23975). Briefly: Inhibition of [3H]norepinephrine reuptake at human NET expressed in HEK293 cells after 90 mins by scintillation counting. The series is classed as cell-based. A digest of the protocol:
(§3)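 Uptake of [³H]DA or [³H]NE was measured in HEK293 cells stably expressing human DAT or NET. Values are from three independent experiments, each run in triplicate.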

Series [14] has as its target Sodium-dependent serotonin transporter (Homo sapiens, UniProt P31645). Kind of series: Inhibition of [3H]serotonin reuptake at human SERT expressed in HEK293 cells after 90 mins by scintillation counting. The series is classed as cell-based.
Series [15] concerns the target Sodium-dependent dopamine transporter (Homo sapiens, UniProt Q01959). Kind of series: Inhibition of [3H]dopamine reuptake at human DAT expressed in HEK293 cells after 90 mins by scintillation counting. The series is classed as cell-based. A digest of the protocol:
as §3

Calls of active or inactive are those of the source. A value given as a limit tells only on which side of the number the result lay.

T1 sequence (P30926 whole entry): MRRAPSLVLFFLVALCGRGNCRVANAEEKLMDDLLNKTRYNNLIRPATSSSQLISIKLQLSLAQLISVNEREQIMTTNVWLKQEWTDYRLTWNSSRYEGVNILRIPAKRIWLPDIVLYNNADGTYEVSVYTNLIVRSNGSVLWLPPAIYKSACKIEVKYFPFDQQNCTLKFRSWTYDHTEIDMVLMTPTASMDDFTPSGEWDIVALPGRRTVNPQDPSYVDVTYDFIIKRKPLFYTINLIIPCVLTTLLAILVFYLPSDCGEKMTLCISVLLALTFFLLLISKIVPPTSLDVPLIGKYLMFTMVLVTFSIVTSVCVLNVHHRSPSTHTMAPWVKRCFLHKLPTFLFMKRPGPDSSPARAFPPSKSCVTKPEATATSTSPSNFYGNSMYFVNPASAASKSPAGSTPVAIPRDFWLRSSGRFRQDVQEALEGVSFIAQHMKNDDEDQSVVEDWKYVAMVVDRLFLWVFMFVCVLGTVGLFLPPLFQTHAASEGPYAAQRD
T1 sequence (P43681 whole entry): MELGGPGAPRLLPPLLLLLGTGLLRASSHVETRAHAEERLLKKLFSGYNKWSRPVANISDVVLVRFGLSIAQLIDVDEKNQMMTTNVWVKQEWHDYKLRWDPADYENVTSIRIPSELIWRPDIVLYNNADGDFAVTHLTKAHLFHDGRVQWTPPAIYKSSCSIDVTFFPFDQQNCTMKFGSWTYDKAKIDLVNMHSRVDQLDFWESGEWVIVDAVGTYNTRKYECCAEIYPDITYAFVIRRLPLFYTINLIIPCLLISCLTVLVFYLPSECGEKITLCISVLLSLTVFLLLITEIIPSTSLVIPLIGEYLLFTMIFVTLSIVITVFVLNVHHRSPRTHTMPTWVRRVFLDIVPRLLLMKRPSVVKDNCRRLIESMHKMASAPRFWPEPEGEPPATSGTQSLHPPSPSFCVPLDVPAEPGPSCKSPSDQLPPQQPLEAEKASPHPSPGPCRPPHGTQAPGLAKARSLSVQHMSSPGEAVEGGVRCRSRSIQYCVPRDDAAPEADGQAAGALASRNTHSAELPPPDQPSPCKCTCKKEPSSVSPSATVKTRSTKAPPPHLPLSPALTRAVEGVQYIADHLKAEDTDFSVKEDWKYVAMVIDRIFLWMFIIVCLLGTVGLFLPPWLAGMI
Chain of Acetylcholine receptor; alpha1/beta1/delta/gamma (P02708 whole entry): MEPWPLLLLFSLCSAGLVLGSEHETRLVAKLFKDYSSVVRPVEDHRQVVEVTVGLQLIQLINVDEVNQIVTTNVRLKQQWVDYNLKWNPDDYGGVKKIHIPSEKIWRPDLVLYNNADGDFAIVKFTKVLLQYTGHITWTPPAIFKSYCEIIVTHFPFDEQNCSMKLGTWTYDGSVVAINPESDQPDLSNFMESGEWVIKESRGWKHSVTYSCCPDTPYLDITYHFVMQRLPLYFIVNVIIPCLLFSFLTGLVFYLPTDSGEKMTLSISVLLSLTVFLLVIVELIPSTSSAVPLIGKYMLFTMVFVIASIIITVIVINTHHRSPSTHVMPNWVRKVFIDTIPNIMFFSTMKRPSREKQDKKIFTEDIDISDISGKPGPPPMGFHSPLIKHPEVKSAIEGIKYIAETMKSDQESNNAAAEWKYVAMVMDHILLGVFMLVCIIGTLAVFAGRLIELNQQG
Chain of Acetylcholine receptor; alpha1/beta1/delta/gamma (P07510 whole entry): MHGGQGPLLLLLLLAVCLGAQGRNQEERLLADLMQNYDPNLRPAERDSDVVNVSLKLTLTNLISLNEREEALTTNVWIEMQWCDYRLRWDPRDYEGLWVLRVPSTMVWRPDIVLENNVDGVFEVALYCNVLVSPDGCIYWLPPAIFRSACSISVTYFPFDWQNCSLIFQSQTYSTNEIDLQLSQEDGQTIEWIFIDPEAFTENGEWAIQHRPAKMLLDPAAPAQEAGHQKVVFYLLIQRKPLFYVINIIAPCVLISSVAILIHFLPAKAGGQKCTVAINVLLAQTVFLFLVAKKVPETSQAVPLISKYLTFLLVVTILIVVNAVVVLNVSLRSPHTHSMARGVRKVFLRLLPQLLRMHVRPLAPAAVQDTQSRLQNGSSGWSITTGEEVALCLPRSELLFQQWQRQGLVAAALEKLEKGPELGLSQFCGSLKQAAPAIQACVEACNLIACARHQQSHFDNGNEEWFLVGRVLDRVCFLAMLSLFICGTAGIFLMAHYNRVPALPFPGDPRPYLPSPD
Chain of Acetylcholine receptor; alpha1/beta1/delta/gamma (P11230 whole entry): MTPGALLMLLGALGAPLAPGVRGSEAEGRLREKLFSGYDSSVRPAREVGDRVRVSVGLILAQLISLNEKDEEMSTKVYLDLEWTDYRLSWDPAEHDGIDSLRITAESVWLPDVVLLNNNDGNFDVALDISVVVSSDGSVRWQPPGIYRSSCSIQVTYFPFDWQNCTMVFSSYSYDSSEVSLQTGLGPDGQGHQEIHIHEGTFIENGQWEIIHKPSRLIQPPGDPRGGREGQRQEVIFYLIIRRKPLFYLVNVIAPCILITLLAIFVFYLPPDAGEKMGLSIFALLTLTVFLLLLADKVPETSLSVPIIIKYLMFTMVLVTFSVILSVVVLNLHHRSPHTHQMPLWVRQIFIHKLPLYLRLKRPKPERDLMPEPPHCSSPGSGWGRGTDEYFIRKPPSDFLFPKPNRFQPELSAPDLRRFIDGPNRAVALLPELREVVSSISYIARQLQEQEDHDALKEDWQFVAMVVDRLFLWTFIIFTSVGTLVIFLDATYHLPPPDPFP
Chain of Acetylcholine receptor; alpha1/beta1/delta/gamma (Q07001 whole entry): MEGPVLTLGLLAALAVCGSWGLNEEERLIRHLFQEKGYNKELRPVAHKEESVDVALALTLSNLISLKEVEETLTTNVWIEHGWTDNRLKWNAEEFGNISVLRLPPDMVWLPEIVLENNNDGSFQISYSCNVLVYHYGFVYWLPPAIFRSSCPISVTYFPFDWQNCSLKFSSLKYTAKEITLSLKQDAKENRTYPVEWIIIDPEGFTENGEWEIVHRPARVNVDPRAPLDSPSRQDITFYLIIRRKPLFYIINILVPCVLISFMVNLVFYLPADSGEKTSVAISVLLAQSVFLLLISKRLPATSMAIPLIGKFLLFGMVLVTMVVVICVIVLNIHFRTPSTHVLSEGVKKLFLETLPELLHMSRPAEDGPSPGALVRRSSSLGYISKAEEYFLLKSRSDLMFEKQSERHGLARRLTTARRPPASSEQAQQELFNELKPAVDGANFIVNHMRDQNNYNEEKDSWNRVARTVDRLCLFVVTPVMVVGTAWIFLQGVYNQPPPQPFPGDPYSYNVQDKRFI
Chain of Sodium-dependent serotonin transporter (P31645 whole entry): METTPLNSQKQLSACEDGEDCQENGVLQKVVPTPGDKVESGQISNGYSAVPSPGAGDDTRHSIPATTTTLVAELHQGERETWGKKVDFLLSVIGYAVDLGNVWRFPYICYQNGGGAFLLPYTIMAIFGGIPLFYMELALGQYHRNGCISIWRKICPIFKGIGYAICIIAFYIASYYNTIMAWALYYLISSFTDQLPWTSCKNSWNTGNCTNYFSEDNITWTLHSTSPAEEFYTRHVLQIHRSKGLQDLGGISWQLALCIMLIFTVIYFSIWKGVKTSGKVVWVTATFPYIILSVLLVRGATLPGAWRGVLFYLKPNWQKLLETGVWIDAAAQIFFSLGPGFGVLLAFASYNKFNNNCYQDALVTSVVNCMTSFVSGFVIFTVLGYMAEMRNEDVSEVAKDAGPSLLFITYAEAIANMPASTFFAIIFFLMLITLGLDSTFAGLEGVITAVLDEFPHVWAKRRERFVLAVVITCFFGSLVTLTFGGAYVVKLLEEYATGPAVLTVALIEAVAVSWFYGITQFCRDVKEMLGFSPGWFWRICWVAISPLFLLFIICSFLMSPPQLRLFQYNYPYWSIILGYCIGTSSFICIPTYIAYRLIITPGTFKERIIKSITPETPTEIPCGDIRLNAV
Chain of Sodium-dependent noradrenaline transporter (P23975 whole entry): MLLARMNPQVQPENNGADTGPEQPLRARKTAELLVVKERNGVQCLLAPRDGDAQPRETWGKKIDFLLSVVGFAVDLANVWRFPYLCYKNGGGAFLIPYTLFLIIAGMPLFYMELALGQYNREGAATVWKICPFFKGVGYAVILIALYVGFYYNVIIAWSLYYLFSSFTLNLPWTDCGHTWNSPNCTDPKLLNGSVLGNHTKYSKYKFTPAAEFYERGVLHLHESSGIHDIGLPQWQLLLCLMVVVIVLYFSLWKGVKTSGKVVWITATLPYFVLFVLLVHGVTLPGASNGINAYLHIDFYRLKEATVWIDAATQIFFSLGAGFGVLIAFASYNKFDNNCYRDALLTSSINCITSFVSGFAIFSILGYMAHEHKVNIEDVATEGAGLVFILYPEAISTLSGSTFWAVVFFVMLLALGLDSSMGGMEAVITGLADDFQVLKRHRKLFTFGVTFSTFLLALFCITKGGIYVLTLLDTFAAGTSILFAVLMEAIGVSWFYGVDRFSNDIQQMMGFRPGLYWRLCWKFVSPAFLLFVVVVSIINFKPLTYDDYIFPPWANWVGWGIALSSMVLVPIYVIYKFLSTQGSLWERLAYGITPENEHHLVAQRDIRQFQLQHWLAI
Chain of Sodium-dependent dopamine transporter (Q01959 whole entry): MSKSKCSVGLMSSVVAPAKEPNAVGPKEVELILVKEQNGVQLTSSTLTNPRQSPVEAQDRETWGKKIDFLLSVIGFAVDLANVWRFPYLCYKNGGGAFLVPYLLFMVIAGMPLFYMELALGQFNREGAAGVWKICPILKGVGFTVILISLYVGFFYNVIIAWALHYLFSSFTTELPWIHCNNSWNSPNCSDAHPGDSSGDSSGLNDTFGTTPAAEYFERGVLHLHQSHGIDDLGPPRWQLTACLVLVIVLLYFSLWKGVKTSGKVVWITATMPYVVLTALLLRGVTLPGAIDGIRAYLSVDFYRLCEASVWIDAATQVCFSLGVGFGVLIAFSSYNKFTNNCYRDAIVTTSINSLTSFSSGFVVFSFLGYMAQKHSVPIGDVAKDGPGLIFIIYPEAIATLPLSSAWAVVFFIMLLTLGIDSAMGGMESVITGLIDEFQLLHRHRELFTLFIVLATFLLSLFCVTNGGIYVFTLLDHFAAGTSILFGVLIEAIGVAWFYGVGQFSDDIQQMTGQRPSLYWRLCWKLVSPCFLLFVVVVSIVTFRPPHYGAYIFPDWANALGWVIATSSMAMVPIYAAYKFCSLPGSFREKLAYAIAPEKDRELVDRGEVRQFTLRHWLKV

Consider `C[C@@H]1NC(C)(C)CO[C@@]1(O)c1ccccc1`, for which the IC50 in series [1] is > 100 µM; in series [2] it was > 15 mg/kg; in series [4], > 15 mg/kg; in series [6], > 15 mg/kg; in series [7], > 15 mg/kg. The Activity entry in series [3] and in [5] was “Non-toxic” throughout.

As for `C[C@@H]1NC(C)(C)CO[C@@]1(O)c1cccc(F)c1`, the IC50 in [8] was > 100 µM; in series [1], > 100 µM; in series [2], 4.4 mg/kg; in [4], 8.6 mg/kg; in series [6] it was > 15 mg/kg; in series [7] it was 0.012 mg/kg. Besides, in series [9], the Ratio IC50 was found to be 1.7. For the same compound, the Activity result in [3] and in series [5] was “Non-toxic” in each case. Moreover, the result in series [10] and in series [11] was inactive.

With `CC1NC(C)(C)COC1(O)c1cccnc1` (racemic), the IC50 in series [8] and in series [1] was > 100 µM throughout. Also, the Activity entry in series [3] and in series [5] was “Non-toxic” in each case. Moreover, the outcome in series [10] and in series [11] was inactive.

`CC1NC(C)(C)COC1(O)c1ccc(Cl)c(Cl)c1` (racemic): the IC50 in series [2] is > 15 mg/kg; in series [4], > 15 mg/kg; in series [6] it was > 15 mg/kg; in series [7], 8.8 mg/kg. Further, the Ratio IC50 in [9] was found to be 175; in series [12], 23. In addition, the Activity entry in series [3] and in series [5] was “Non-toxic” throughout. Also, the result in series [10] and in series [11] was inactive.

On to `CCC[C@@H]1NC(C)(C)CO[C@@]1(O)c1cccc(Cl)c1`, for which the IC50 in [8] was 18 µM; in series [1] it was 10 µM; in [2] it was > 15 mg/kg; in [13], 0.031 µM; in series [4] it was > 15 mg/kg; in series [14] it was 4.13 µM. Further, the IC50 was determined as 0.03 µM in [15], 4.7 mg/kg in series [6] and 0.004 mg/kg in [7]. The Ratio IC50 in series [9] was found to be 240; in [12] it was 154. The Activity entry in [3] and in [5] was “Non-toxic” each time. The result in series [10] and in series [11] was inactive.

In the case of `CC1NC(C)(C)COC1(O)c1ccccn1` (racemic), the IC50 in series [8] and in series [1] was > 100 µM throughout. Moreover, the Activity entry in series [3] and in series [5] was “Non-toxic” throughout. The outcome in series [10] and in [11] was inactive.

The values are drawn from ChEMBL document CHEMBL1177712, “Synthesis and characterization of in vitro and in vivo profiles of hydroxybupropion analogues: aids to smoking cessation” (J Med Chem, 2010).
